A word on the MIC: it is the lowest concentration that inhibits growth of the organism. A low value points to greater potency. As usually defined, the IC50 is the concentration that inhibits the measured activity by half. For orientation: ΔTm means the change in melting temperature against a reference sample. As a reminder, the inhibition is how much of the control response was suppressed.

Converted amounts (≈) assume the structure as drawn. The source made the active and inactive calls. The calls are words filed in the database; no cut-off is given here.

The test system of test [1] is Enterococcus faecalis. Kind of test: Antibacterial activity against Enterococcus faecalis ATCC 29212 after 24 hrs by microbroth dilution method. The format is functional. As to conditions: ATCC 29212, 24 h. The procedure, abridged: (§1)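 Organisms were grown to log phase in Mueller-Hinton broth at 37 °C with shaking. They were pelleted, resuspended in 0.85% saline to OD625 0.1, and dispensed at a final 5×10^5 CFU/mL per CLSI microbroth dilution. Plates were run in triplicate and incubated 24 h at 37 °C, then OD625 was read. MIC was the lowest concentration giving complete growth inhibition versus untreated controls.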
For orientation: In broth dilution the organism is exposed to a series of concentrations in liquid medium.

Test [2] addresses T1, DNA topoisomerase 1 (Homo sapiens, UniProt P11387).
T1 sequence (P11387 whole entry): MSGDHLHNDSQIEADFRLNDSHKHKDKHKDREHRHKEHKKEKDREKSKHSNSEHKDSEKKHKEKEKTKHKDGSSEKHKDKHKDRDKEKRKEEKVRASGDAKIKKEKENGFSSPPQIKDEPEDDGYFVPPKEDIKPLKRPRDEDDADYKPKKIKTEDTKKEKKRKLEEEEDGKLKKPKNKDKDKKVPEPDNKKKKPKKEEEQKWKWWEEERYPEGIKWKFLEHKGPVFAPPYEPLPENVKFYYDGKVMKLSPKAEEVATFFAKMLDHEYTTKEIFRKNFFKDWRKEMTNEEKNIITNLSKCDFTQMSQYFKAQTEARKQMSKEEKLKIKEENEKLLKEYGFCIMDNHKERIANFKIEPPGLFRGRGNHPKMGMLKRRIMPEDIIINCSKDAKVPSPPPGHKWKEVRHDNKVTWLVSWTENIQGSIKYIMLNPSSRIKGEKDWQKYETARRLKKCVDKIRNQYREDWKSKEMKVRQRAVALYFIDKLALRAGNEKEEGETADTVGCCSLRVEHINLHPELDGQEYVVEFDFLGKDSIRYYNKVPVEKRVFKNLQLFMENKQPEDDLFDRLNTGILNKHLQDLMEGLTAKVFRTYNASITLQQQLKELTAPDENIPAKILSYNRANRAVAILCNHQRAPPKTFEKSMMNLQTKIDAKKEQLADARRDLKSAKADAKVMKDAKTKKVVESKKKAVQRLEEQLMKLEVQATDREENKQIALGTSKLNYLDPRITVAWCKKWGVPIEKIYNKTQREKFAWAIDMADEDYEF
Description: Inhibition of human DNA topoisomerase-1 using supercoiled pBAD-GFPuv plasmid DNA as substrate assessed as prevention of supercoiled DNA template from relaxation after 30 mins by agarose gel electrophoresis. An outline of the steps: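 Compound at 5–50 µM final; 30 min at 37 °C, phenol stop. Read on 1% agarose/TAE gel with ethidium stain. IC50 = concentration at 50% (−) supercoiled DNA by densitometry; mean of ≥3 determinations.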

In test [3] the test system is Staphylococcus aureus. Description: Antibacterial activity against Staphylococcus aureus ATCC 33591 after 24 hrs by microbroth dilution method. The format is functional. To be noted: ATCC 33591, 24 h. The procedure, abridged:
as §1

Test [4] relates to Staphylococcus aureus. Kind of test: Antibacterial activity against Staphylococcus aureus ATCC 29213 after 24 hrs by microbroth dilution method. As to conditions: ATCC 29213, 24 h. In kind it is functional. An outline of the steps: as §1
The nature of test [5]: Inhibition of Escherichia coli DNA topoisomerase-1 using supercoiled pBAD-GFPuv plasmid DNA as substrate assessed as prevention of supercoiled DNA template from relaxation after 15 mins by agarose gel electrophoresis.
For test [6], the system named is DU-145. Description: Cytotoxicity against human DU145 cells after 48 hrs by sulforhodamine B assay. The format is cell-based. As to conditions: DU-145, 48 h. An outline of the steps: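 DU145 cells were seeded and allowed 24 h to resume growth at 37 °C, 5% CO2. They were treated in triplicate at final 20, 10, 5, 2.5, 1.25, 0.625 and 0.0625 µM for 48 h, alongside untreated and media-only wells. Cells were fixed with cold TCA (16% final) and stained with sulforhodamine B in 1% acetic acid. Bound dye was solubilized in 10 mM Tris base and read at 560 nm to give IC50.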
Background: The SRB assay estimates cell density from bound dye.

Test [7] relates to Escherichia coli. Description: Antibacterial activity against Escherichia coli ATCC 25922 after 24 hrs by microbroth dilution method. The format is functional. To be noted: ATCC 25922, 24 h. The procedure, abridged:
as §1

Test [8] is described as follows: Binding affinity to dA60.dT60 DNA (unknown origin) assessed as change in melting temperature at 10 uM by UV-Vis spectrophotometric analysis. The procedure, abridged:
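Preformed dA60·dT60 duplex (equimolar strands heated 95 °C 15 min in 10 mM sodium cacodylate, 0.1 mM EDTA, 100 mM NaCl, pH 7.0, slowly cooled) at 1 µM duplex with 10 µM ligand (diluted from DMSO stock). Absorbance melting in 1 cm quartz cells, heating 0.2 °C/min, data every 1.0 °C; Tm shift versus ligand-free duplex.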

For test [9], the target named is T2, DNA gyrase (Escherichia coli) (UniProt P0AES6+P0AES4). Description: Inhibition of Escherichia coli DNA gyrase using relaxed pBAD-GFPuv plasmid DNA as substrate at 1 to 50 uM after 30 mins by agarose gel electrophoresis. In kind it is protein-complex assay.
The subject of test [10] is Calf thymus DNA. Kind of test: Binding affinity to calf thymus DNA assessed as change in melting temperature relative to control. In kind it is nucleic-acid assay. To be noted: Bos taurus.
The test system of test [11] is Escherichia coli. Description: Antibacterial activity against Escherichia coli K-12 after 24 hrs by microbroth dilution method. In kind it is functional. To be noted: K-12, 24 h. An outline of the steps:
as §1

Test [12] addresses T3, DNA topoisomerase 1 (Homo sapiens) (UniProt P11387).
T3 sequence (whole entry): T1 sequence (P11387 whole entry)
Description: Inhibition of human DNA topoisomerase-1 using supercoiled pBAD-GFPuv plasmid DNA as substrate assessed as prevention of supercoiled DNA template from relaxation at 50 uM after 30 mins by agarose gel electrophoresis relative to control. An outline of the steps:
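Human topoisomerase I (2 units) was incubated with 250 ng supercoiled pBAD-GFPuv in 20 mM Tris-HCl pH 7.9, 50 mM KAc, 10 mM Mg(Ac)2, 1 mM DTT and 1 µg/ml BSA, with compound at 10 or 50 µM, for 30 min at 37 °C. After a phenol stop, DNA was resolved on 1% agarose without chloroquine beside a relaxed plasmid marker and stained with ethidium bromide.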

The test system of test [13] is Pseudomonas aeruginosa. Description: Antibacterial activity against Pseudomonas aeruginosa ATCC 27853 after 24 hrs by microbroth dilution method. As to conditions: ATCC 27853, 24 h. The format is functional. The procedure, abridged:
as §1

Test [14] deals with T2, DNA gyrase (Escherichia coli). Description: Inhibition of Escherichia coli DNA gyrase using relaxed pBAD-GFPuv plasmid DNA as substrate at 1 to 10 uM after 30 mins by agarose gel electrophoresis. The format is protein-complex assay.
The target in test [15] is DNA topoisomerase 2-alpha (Homo sapiens, UniProt P11388). Kind of test: Inhibition of human DNA topoisomerase-2 using supercoiled pBAD-GFPuv plasmid DNA as substrate assessed as prevention of supercoiled DNA template from relaxation after 30 mins by agarose gel electrophoresis. The procedure, abridged: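 Compound at 5–50 µM final; 30 min at 37 °C, phenol stop. Read on 1% agarose/TAE gel with ethidium stain. IC50 = concentration at 50% (−) supercoiled DNA by band intensity; mean of ≥3 determinations.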

A short description of test [16]: Inhibition of Escherichia coli DNA topoisomerase-1 using supercoiled pBAD/Thio plasmid DNA as substrate assessed as prevention of supercoiled DNA from relaxation after 30 mins by agarose gel electrophoresis.

Chain of DNA topoisomerase 2-alpha (P11388 whole entry): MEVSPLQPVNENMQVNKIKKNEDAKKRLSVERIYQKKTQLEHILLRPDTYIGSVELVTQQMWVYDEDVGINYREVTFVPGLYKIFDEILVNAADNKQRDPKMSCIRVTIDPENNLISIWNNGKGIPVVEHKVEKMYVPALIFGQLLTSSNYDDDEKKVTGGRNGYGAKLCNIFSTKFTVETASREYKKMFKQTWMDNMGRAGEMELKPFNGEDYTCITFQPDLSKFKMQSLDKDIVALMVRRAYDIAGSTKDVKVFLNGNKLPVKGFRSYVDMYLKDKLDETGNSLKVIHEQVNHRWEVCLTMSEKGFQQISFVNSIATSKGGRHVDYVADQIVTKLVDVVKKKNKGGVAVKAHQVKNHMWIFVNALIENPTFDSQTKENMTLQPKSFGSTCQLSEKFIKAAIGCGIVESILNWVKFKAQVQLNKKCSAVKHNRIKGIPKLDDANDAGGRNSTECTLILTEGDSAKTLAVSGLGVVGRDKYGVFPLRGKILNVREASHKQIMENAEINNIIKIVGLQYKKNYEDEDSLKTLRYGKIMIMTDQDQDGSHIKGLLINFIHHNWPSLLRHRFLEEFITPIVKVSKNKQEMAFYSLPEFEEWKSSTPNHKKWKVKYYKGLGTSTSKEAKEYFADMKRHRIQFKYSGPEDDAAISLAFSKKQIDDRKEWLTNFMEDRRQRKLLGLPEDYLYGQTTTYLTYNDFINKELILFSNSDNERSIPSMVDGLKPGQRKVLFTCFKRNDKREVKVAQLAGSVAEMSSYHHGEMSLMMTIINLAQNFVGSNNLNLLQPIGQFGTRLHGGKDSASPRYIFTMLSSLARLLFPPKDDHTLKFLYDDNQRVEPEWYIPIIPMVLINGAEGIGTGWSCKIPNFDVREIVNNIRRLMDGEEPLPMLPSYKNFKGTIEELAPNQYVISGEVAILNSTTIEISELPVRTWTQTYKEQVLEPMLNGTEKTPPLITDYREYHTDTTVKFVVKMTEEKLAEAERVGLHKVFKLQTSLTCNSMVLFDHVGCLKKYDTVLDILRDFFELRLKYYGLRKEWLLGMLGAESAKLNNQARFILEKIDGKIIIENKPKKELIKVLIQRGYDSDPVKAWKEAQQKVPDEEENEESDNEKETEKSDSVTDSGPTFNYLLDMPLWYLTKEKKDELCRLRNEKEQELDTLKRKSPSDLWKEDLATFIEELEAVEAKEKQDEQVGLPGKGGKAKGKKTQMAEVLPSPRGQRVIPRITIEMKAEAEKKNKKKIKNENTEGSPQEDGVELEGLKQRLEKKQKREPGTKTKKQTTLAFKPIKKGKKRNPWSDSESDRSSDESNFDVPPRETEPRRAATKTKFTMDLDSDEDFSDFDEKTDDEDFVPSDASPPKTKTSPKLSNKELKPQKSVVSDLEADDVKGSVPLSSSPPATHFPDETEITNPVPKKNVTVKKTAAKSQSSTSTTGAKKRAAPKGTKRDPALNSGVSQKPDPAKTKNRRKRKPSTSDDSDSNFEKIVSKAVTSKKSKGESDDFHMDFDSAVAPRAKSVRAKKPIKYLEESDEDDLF

As to `CCOc1ccc(-c2nc3cc(-c4nc5cc(N6CCN(C)CC6)ccc5[nH]4)ccc3[nH]2)cc1`, the MIC in test [1] turned out to be 16 µg/mL (≈ 35.4 µM); in test [3] it was 2 µg/mL (≈ 4.42 µM); in test [4], 2 µg/mL (≈ 4.42 µM); in test [7], 8 µg/mL (≈ 17.7 µM). The IC50 in [2] is > 50 µM; in [5], 29.8 µM; in test [6], 4.25 µM. Moreover, in [8], the ΔTm came out at 24.1 °C.

Take `C#CCOCCCCOc1ccc(-c2nc3ccc(-c4nc5ccc(N6CCN(C)CC6)cc5[nH]4)cc3[nH]2)cc1`: in [9], the inhibition result is “inactive”. Further, the MIC was 2 µg/mL (≈ 3.74 µM) in test [3]; 2 µg/mL (≈ 3.74 µM) in [4]; 8 µg/mL (≈ 15 µM) in test [7]; 8 µg/mL (≈ 15 µM) in test [11]; 16 µg/mL (≈ 29.9 µM) in test [13]. Moreover, the ΔTm in test [10] amounted to 1 °C; in [8], 23.4 °C. Further, the IC50 in test [5] was found to be 6.63 µM. Moreover, the inhibition in [12] was found to be 5%.

Take `C#CCOc1ccc(-c2nc3ccc(-c4nc5ccc(N6CCN(C)CC6)cc5[nH]4)cc3[nH]2)cc1`: the MIC stood at 16 µg/mL (≈ 34.6 µM) in test [1]; 2 µg/mL (≈ 4.32 µM) in test [3]; 2 µg/mL (≈ 4.32 µM) in test [4]; 8 µg/mL (≈ 17.3 µM) in test [7]; 8 µg/mL (≈ 17.3 µM) in [11]. Further, the inhibition result in test [14] was “inactive”. The ΔTm in [10] amounted to 1 °C; in test [8], 22.9 °C. For the same compound, the IC50 in test [5] was found to be 5.5 µM. In test [12], the inhibition is 70%.

For the compound `CN1CCN(c2ccc3[nH]c(-c4ccc5[nH]c(-c6ccc(O)cc6)nc5c4)nc3c2)CC1` [HOECHST 33258], the MIC in test [1] is 16 µg/mL (≈ 37.7 µM); in [3], 16 µg/mL (≈ 37.7 µM); in [4], ≥ 32 µg/mL. Further, the inhibition entry in test [9] was “inactive”. Also, the IC50 in [2] stood at 22.9 µM; in test [5], 19.5 µM; in test [15], 28.9 µM. In addition, in test [8], the ΔTm came out at 24.6 °C.

For the compound `COc1ccc(-c2nc3cc(-c4nc5cc(N6CCN(C)CC6)ccc5[nH]4)ccc3[nH]2)cc1OC`, in [16], the IC50 was 3.8 µM.

As for `C#CCCCCCCCCCOc1ccc(-c2nc3ccc(-c4nc5ccc(N6CCN(C)CC6)cc5[nH]4)cc3[nH]2)cc1`, the MIC came to 16 µg/mL (≈ 27.8 µM) in test [1] and 8 µg/mL (≈ 13.9 µM) in test [11]. Also, in test [9], the inhibition entry was “inactive”. The thermal shift (ΔTm) in [10] came out at 1 °C; in [8] it was 8 °C. In addition, the IC50 in [5] is 2.47 µM; in test [6], > 10 µM. The inhibition in test [12] turned out to be 5%.

Turning to `C#CCCCCOc1ccc(-c2nc3ccc(-c4nc5ccc(N6CCN(C)CC6)cc5[nH]4)cc3[nH]2)cc1`, the MIC stood at 4 µg/mL (≈ 7.93 µM) in test [1]; 2 µg/mL (≈ 3.96 µM) in [3]; 2 µg/mL (≈ 3.96 µM) in [4]; 8 µg/mL (≈ 15.9 µM) in test [7]; 8 µg/mL (≈ 15.9 µM) in test [11]; 16 µg/mL (≈ 31.7 µM) in [13]. Besides, the inhibition entry in test [9] was “inactive”. Also, the results for the ΔTm in [10] and in test [8] were 1 °C and 20.9 °C, respectively. For the same compound, the values for the IC50 in [5] and in test [6] were 4.57 µM and 2.12 µM, respectively. Moreover, the inhibition in test [12] came to 5%.

The record behind these values is ChEMBL document CHEMBL3580637, “Selective Inhibition of Bacterial Topoisomerase I by alkynyl-bisbenzimidazoles” (Medchemcomm, 2014).
